{
  "source": "paper PMC5270551",
  "about": "(Biochemistry, 2015)",
  "molecules": {"B1": {"name": "HD5-TE: Linear form of human α-defensin 5 (iodoacetamide-capped) (peptide, UniProt Q01523 20-94, looked up)", "Defensin alpha 5": "ESLQERADEATTQKQSGEDNQDLAISFAGNGLSALRTSGSQARATCYCRTGRCATRESLSGVCEISGRLYRLCCR", "modifications": "Defensin-5 cysteines carbamidomethylated"}, "B2": {"name": "R-HD5[R9K]: rhodamine-HD5 conjugate, fluorophore positioned at R9K mutation site (conjugate, UniProt Q01523 20-94, looked up, variant R9K)", "Defensin alpha 5": "B1 Defensin alpha 5 with R52K", "modifications": "Defensin-5 rhodamine label at K9"}},
  "key": {"[1]": {"conditions": "cited from earlier work"}, "[2]": {"system": "Pseudomonas aeruginosa PAO1", "assay_type": "cell-based"}, "[3]": {"system": "Klebsiella pneumoniae 13883", "test": "Morphology imaging of Gram-negative bacteria", "assay_type": "cell-based", "conditions": "20 μM peptide, 1 × 10^8 CFU/mL, mid-log, 1 h 37 °C", "how_it_was_run": "(§1)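 Mid-log bacteria at 1 × 10^8 CFU/mL were exposed to test peptide (20 μM; 40 μM for P. aeruginosa) for 1 h at 37 °C in 10 mM sodium phosphate buffer, pH 7.4, with 1% v/v TSB, then imaged by microscopy for morphology.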"}, "E. coli ATCC 25922 [4]": {"system": "E. coli ATCC 25922", "test": "Morphology imaging by phase-contrast microscopy and SEM", "assay_type": "cell-based, Escherichia coli", "conditions": "for cells elongated (length 5 μm or greater) / cells exhibiting blebs: 1 × 10^8 CFU/mL, mid-log, 1 h 37 °C"}, "E. coli ATCC 25922 [5]": {"system": "E. coli ATCC 25922", "assay_type": "cell-based, Escherichia coli", "conditions": "for log-reduction in CFU/mL: 4 μM peptide"}, "[6]": {"system": "Acinetobacter baumannii 17978", "assay_type": "cell-based"}, "E. coli CFT073": {"system": "E. coli CFT073", "test": "Morphology imaging of Gram-negative bacteria", "assay_type": "cell-based, Escherichia coli", "conditions": "20 μM HD5ox, 1 × 10^8 CFU/mL, mid-log, 1 h 37 °C; R-HD5ox Figure S19", "how_it_was_run": "as §1"}, "E. coli K-12": {"system": "E. coli K-12", "test": "Morphology imaging of Gram-negative bacteria", "assay_type": "cell-based, Escherichia coli", "conditions": "20 μM peptide, 1 × 10^8 CFU/mL, mid-log, 1 h 37 °C", "how_it_was_run": "as §1"}, "E. coli cyto-GFP": {"system": "E. coli cyto-GFP", "assay_type": "cell-based, Escherichia coli", "how_it_was_run": "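An E. coli strain carrying cytoplasmic GFP, in mid-log or stationary phase, was exposed to test peptide across 0–80 μM. Cell length and mean GFP fluorescence intensity (arbitrary units) were taken from fluorescence images, and untreated and treated means were compared by Student's t-test.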"}},
  "note": "Substitutions are numbered along the chain they refer to. In names and notes the source's numbering stands. Like-named read-outs stand apart in the source and are kept apart here. Where a SMILES comes first, the peptide text is derived from it. Bridges are numbered along the chain shown (N, C = ends).",
  "data": [
    {"molecule": "CC[C@H](C)[C@@H]1NC(=O)[C@H](CCC(=O)O)NC(=O)[C@@H]2CSSC[C@@H]3NC(=O)[C@H](Cc4ccc(O)cc4)NC(=O)[C@@H](NC(=O)[C@@H](NC(=O)[C@H](C)N)[C@@H](C)O)CSSC[C@@H](C(=O)N[C@@H](CCCNC(=N)N)C(=O)O)NC(=O)[C@H](CSSC[C@H](NC(=O)[C@H](CCCNC(=N)N)NC(=O)CNC(=O)[C@H]([C@@H](C)O)NC(=O)[C@H](CCCNC(=N)N)NC3=O)C(=O)N[C@@H](C)C(=O)N[C@@H]([C@@H](C)O)C(=O)N[C@@H](CCCNC(=N)N)C(=O)N[C@@H](CCC(=O)O)C(=O)N[C@@H](CO)C(=O)N[C@@H](CC(C)C)C(=O)N[C@@H](CO)C(=O)NCC(=O)N[C@@H](C(C)C)C(=O)N2)NC(=O)[C@H](CC(C)C)NC(=O)[C@H](CCCNC(=N)N)NC(=O)[C@H](Cc2ccc(O)cc2)NC(=O)[C@H](CC(C)C)NC(=O)[C@H](CCCNC(=N)N)NC(=O)CNC(=O)[C@H](CO)NC1=O", "note": "[HD5ox] (H-ATCYCRTGRCATRESLSGVCEISGRLYRLCCR-OH; disulfide 3-31, 5-20, 10-30 (inferred); N-terminus and C-terminus assumed)", "values": [
      {"measurement": "oligomeric form at neutral pH", "setting": "[1]", "result": "tetramers"},
      {"measurement": "bacterial morphology", "setting": "[2]; 40 μM peptide, 1 × 10^8 CFU/mL, mid-log, 1 h 37 °C", "result": "bleb formation, elongation, and clumping"},
      {"measurement": "HD5ox concentration at which blebs were observed (only at this concentration)", "setting": "[2]; PAO1, 1 h", "result": 40, "unit": "µM"},
      {"measurement": "bacterial morphology", "setting": "[3]", "result": "bleb formation, elongation, and clumping"},
      {"measurement": "cells elongated (length 5 μm or greater)", "setting": "E. coli ATCC 25922 [4]; 20 μM peptide, n = 212 cells", "result": 2, "unit": "%"},
      {"measurement": "cells exhibiting blebs", "setting": "E. coli ATCC 25922 [4]; 20 μM peptide, n = 212 cells", "result": "~ 17%"},
      {"measurement": "bacterial morphology with NaCl", "setting": "E. coli ATCC 25922 [4]; 40 μM peptide co-treated with 200 mM NaCl", "result": "smooth morphology similar to that of the untreated control"},
      {"measurement": "bacterial morphology (phase-contrast)", "setting": "E. coli ATCC 25922 [4]; 2 and 4 μM peptide, mid-log phase, 1 × 10^6 CFU/mL, standard AMA conditions", "result": "formation of large bulges"},
      {"measurement": "cells elongated (length 5 μm or greater)", "setting": "E. coli ATCC 25922 [4]; ≥40 μM peptide, n = 203 cells", "result": "≥ 4", "unit": "%"},
      {"measurement": "cells exhibiting blebs", "setting": "E. coli ATCC 25922 [4]; ≥40 μM peptide, n = 203 cells", "result": "~ 30%"},
      {"measurement": "log-reduction in CFU/mL", "setting": "E. coli ATCC 25922 [5]; mid-log phase E. coli", "result": "~ 4 fold log-reduction in CFU/mL"},
      {"measurement": "log-reduction in CFU/mL", "setting": "E. coli ATCC 25922 [5]; stationary phase E. coli", "result": "~ 2 fold log-reduction in CFU/mL"},
      {"measurement": "log reduction in CFU/mL", "setting": "E. coli ATCC 25922 [5]; 40 μM peptide, modified AMA conditions, 1 × 10^8 CFU/mL", "result": "≈ 2 fold log reduction in CFU/mL"},
      {"measurement": "antibacterial activity in presence of Zn(II)", "setting": "E. coli ATCC 25922 [5]; 2:1 Zn(II):HD5ox molar ratio", "result": "loss of antibacterial activity"},
      {"measurement": "HD5ox activity in presence of divalent cations", "setting": "E. coli ATCC 25922 [5]; Ca(II), Mg(II) and Zn(II) added", "result": "blocked HD5ox activity"},
      {"measurement": "lethal dose for 99.99% killing, LD99.99", "setting": "E. coli ATCC 25922 [5]; E. coli ATCC 25922, 1 × 10^6 CFU/mL, n = 3 (Figure 9C)", "result": 8, "unit": "µM"},
      {"measurement": "bacterial morphology", "setting": "[6]; 20 μM peptide, 1 × 10^8 CFU/mL, mid-log, 1 h 37 °C", "result": "bleb formation, elongation, and clumping"},
      {"measurement": "HD5ox concentration at which blebs were displayed", "setting": "[6]; 17978, 1 h", "result": 10, "unit": "µM"},
      {"measurement": "bacterial morphology", "setting": "E. coli CFT073", "result": "bleb formation, elongation, and clumping"},
      {"measurement": "bacterial morphology", "setting": "E. coli K-12", "result": "bleb formation, elongation, and clumping"},
      {"measurement": "mean cell length after treatment", "setting": "E. coli cyto-GFP; mid-log phase, increasing HD5ox (0–80 μM), from 2.8 ± 0.8 μm without peptide", "result": "3.4 ± 1.0", "unit": "μm"},
      {"measurement": "mean GFP fluorescence intensity after treatment", "setting": "E. coli cyto-GFP; mid-log phase, increasing HD5ox (0–80 μM), from 155 ± 48 units without peptide", "result": "93 ± 47", "unit": "units"},
      {"measurement": "mean cell length after treatment", "setting": "E. coli cyto-GFP; stationary phase, from 3.0 ± 0.8 μm without peptide", "result": "2.9 ± 0.7", "unit": "μm"},
      {"measurement": "mean GFP fluorescence intensity after treatment", "setting": "E. coli cyto-GFP; stationary phase, from 112 ± 38 units without peptide", "result": "139 ± 53", "unit": "units"}
    ]},
    {"molecule": "B1", "values": [
      {"measurement": "log reduction of CFU/mL", "setting": "E. coli ATCC 25922 [5]; 16 μM peptide", "result": "2 fold log reduction of CFU/mL"}
    ]},
    {"molecule": "B2", "values": [
      {"measurement": "antimicrobial activity against E. coli (in words)", "setting": "E. coli ATCC 25922 [5]; AMA assay", "result": "active against E. coli"}
    ]}
  ]
}
